Experimental data: ChEMBL document CHEMBL1641445, “Synthesis, antiprotozoal, antimicrobial, β-hematin inhibition, cytotoxicity and methemoglobin (MetHb) formation activities of bis(8-aminoquinolines)” (Bioorg Med Chem, 2011)
Active and inactive are the calls of the source. The calls are words filed in the database; no cut-off is given here.

How the values were obtained:
Vero = assay: Cytotoxicity against african green monkey Vero cells up to 10 ug/ml by neutral red assay; format: cell-based; settings: chlorocebus sabaeus
How it was run: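 Vero (monkey kidney) cells were exposed up to a highest concentration of 10 µg/mL. Viability was read by neutral red uptake.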

[1] = Inhibition of beta-hematin formation; format: functional
Plasmodium falciparum [2] = assay: Antimalarial activity against chloroquine-resistant Plasmodium falciparum W2 by LDH assay; format: functional, organism-based; settings: Plasmodium falciparum, W2; read-out: IC50
How it was run: (§1)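 Antiplasmodial activity was measured in vitro against P. falciparum blood-stage cultures. Read-out was parasite lactate dehydrogenase (LDH) activity, with IC50 values expressed in µg/mL. The same protocol was used for the D6 and W2 strains.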

[3] = Hematotoxicity against RBC assessed as formation of methemoglobin at 20 ug/ml relative to control; format: cell-based; settings: erythrocyte
How it was run: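 Metabolism-linked methemoglobin toxicity in vitro. Percent MetHb formation was determined at 20 µg/mL of compound relative to vehicle control.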

Plasmodium falciparum [4] = assay: Antimalarial activity against chloroquine-sensitive Plasmodium falciparum D6 by LDH assay; format: functional, organism-based; how it was run: as §1
Plasmodium berghei = assay: Antimalarial activity against Plasmodium berghei infected in mouse assessed as complete elimination of malaria parasites from animals at 100 mg/kg, po qd for 4 days measured up to 60 days; format: functional, organism-based; design: dose 100 mg/kg
How it was run: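 Rodent P. berghei (sensitive strain) blood-schizontocidal model, 6 mice per group. Compounds were given orally once daily for 4 days at 10, 25, 50 or 100 mg/kg/day. Cure meant complete parasite elimination with survival to day D+60.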

Leishmania donovani = assay: Antileishmanial activity against promastigotes of Leishmania donovani by alamar blue assay; format: functional, organism-based
Staphylococcus aureus [5] = assay: Antibacterial activity against methicillin-resistant Staphylococcus aureus ATCC 43300 at 20 ug/ml by CLSI method; format: functional, organism-based
How it was run: (§2)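 Broth dilution method (NCCLS M7-A5). […] MIC is the lowest concentration allowing no detectable growth. MBC is the lowest concentration killing the organism. Highest test concentration was 20 µg/mL.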

Staphylococcus aureus [6] = assay: Antibacterial activity against methicillin-resistant Staphylococcus aureus ATCC 43300 by CLSI method; format: functional, organism-based; how it was run: as §2
[7] = tested on: Mycobacterium intracellulare; assay: Antibacterial activity against Mycobacterium intracellular ATCC 23068 by CLSI method; format: functional, organism-based
[8] = tested on: Mycobacterium intracellulare; assay: Antibacterial activity against Mycobacterium intracellular ATCC 23068 at 20 ug/ml by CLSI method; format: functional, organism-based
Cryptococcus neoformans = assay: Antifungal activity against Cryptococcus neoformans ATCC 90113; format: functional, organism-based
Candida albicans = assay: Antifungal activity against Candida albicans ATCC 90028 at 20 ug/ml; format: functional, organism-based
Aspergillus fumigatus = assay: Antifungal activity against Aspergillus fumigatus ATCC 90906 at 20 ug/ml; format: functional, organism-based
Nakaseomyces glabratus = assay: Antifungal activity against Candida glabrata at 20 ug/ml; format: functional, organism-based
Pichia kudriavzevii = assay: Antifungal activity against Candida krusei at 20 ug/ml; format: functional, organism-based
[9] = Plasmodium falciparum, D6, read-out: IC50
[10] = Leishmania donovani, read-out: IC50

Row | SMILES | Activity (Vero) | IC50 [1] | IC50 (Plasmodium falciparum [2]) | Methemoglobin formation [3] | IC50 (Plasmodium falciparum [4]; [9]) | Activity (Plasmodium berghei) | MBC (Staphylococcus aureus [5]) | IC50 (Staphylococcus aureus [6]) | IC90 (Leishmania donovani; Leishmania donovani) | IC50 (Leishmania donovani; [10]) | MBC [8] | MIC (Staphylococcus aureus [6]) | IC50 [8] | MIC [8] | Activity (Aspergillus fumigatus) | Activity (Nakaseomyces glabratus) | MFC (Candida albicans) | MIC (Candida albicans) | Activity (Pichia kudriavzevii) | other results
1 | COc1cc(NC(C)CCCNC(=O)NCCCC(C)Nc2cc(OC)cc3cccnc23)c2ncccc2c1.Cl.Cl (stereo not given) | Non-toxic | > 1000 µM | 4.76 µg/mL | 9.8% | 4.76 µg/mL | inactive |  |  |  |  |  |  |  |  |  |  |  |  |  | IC50 (Leishmania donovani): Not Active; IC90 (Leishmania donovani): inactive
2 | COc1cc(NC(C)CCCNC(=O)C[C@@H](N)C(=O)NCCCC(C)Nc2cc(OC)cc3cccnc23)c2ncccc2c1.Cl (stereo not given in full) | Non-toxic | 120 µM |  | 7.25% | 3.3 µg/mL |  | inactive | 15 µg/mL | 31 µg/mL | 11.5 µg/mL | inactive |  |  |  |  |  |  |  |  | MIC (Staphylococcus aureus [5]): inactive; IC50 [7]: 15 µg/mL; MIC [7]: 20 µg/mL
3 | COc1cc(NC(C)CCCNC(=O)NC(CCCNC(=N)N)C(=O)NCCCC(C)Nc2cc(OC)cc3cccnc23)c2ncccc2c1.Cl (single isomer, unassigned; 36) | Non-toxic | 90 µM |  | 3.1% |  |  |  | 15 µg/mL | 7.2 µg/mL |  |  | 20 µg/mL |  |  |  |  |  |  |  | IC50 [7]: 15 µg/mL; MBC [7]: 20 µg/mL; MIC [7]: 20 µg/mL; IC50 (Cryptococcus neoformans): 6.5 µg/mL; MFC (Cryptococcus neoformans): 10 µg/mL; MIC (Cryptococcus neoformans): 10 µg/mL; IC50 (Candida albicans): Not Active
4 | COc1cc(NC(C)CCCNC(=O)NCCCC(C)Nc2cc(OC)cc3ccc(C(C)(C)C)nc23)c2nc(C(C)(C)C)ccc2c1.Cl.Cl (stereo not given) | Non-toxic | > 1000 µM |  | 1% | 3 µg/mL | inactive |  |  |  |  |  |  |  |  |  |  |  |  |  | IC50 (Leishmania donovani): Not Active; IC90 (Leishmania donovani): inactive
5 | CCCCCOc1c(OC)cc(NC(C)CCCNC(=O)NCCCC(C)Nc2cc(OC)c(OCCCCC)c3c(CC)ccnc23)c2nccc(CC)c12.Cl.Cl (stereo not given) | Non-toxic | 80 µM | 1.3 µg/mL | 4.7% | 1.7 µg/mL |  | inactive | 8.5 µg/mL | 7 µg/mL | 3.5 µg/mL | inactive | 20 µg/mL | Not Active | inactive |  |  |  |  |  | 
6 | COc1cc(NC(C)CCCNC(=O)C[C@H](N)C(=O)NCCCC(C)Nc2cc(OC)cc3ccc(C(C)(C)C)nc23)c2nc(C(C)(C)C)ccc2c1.Cl (stereo not given in full) | Non-toxic | 140 µM |  | 1.55% |  | inactive |  | 6.5 µg/mL | 33 µg/mL | 15 µg/mL | inactive |  | Not Active | inactive | inactive | inactive | inactive | inactive | inactive | MBC (Staphylococcus aureus [6]): 20 µg/mL; IC50 (Plasmodium falciparum [4]): Not Active; IC50 (Cryptococcus neoformans): 10 µg/mL; MFC (Cryptococcus neoformans): 20 µg/mL; MIC (Cryptococcus neoformans): 20 µg/mL; IC50 (Candida albicans): Not Active
7 | COc1cc(NC(C)CCCNC(=O)NC(=O)NCCCC(C)Nc2cc(OC)cc3cccnc23)c2ncccc2c1.Cl.Cl (stereo not given) | Non-toxic | 155 µM | 3.4 µg/mL | 2.25% | 4.76 µg/mL | inactive |  |  |  |  |  |  |  |  |  |  |  |  |  | IC50 (Leishmania donovani): Not Active; IC90 (Leishmania donovani): inactive
8 | COc1cc(NC(C)CCCNC(=O)N[C@H](CCCCN)C(=O)NCCCC(C)Nc2cc(OC)cc3cccnc23)c2ncccc2c1.Cl (stereo not given in full) | Non-toxic | 162 µM |  | 2.8% |  |  | inactive | 10 µg/mL | 36 µg/mL | 18.5 µg/mL | inactive | 20 µg/mL | Not Active | inactive | inactive | inactive | inactive | inactive | inactive | IC50 (Cryptococcus neoformans): 10 µg/mL; MFC (Cryptococcus neoformans): 20 µg/mL; MIC (Cryptococcus neoformans): 20 µg/mL; IC50 (Candida albicans): Not Active
9 | COc1cc(NC(C)CCCNC(=O)CC[C@H](N)C(=O)NCCCC(C)Nc2cc(OC)cc3ccc(C(C)(C)C)nc23)c2nc(C(C)(C)C)ccc2c1.Cl (stereo not given in full) | Non-toxic | > 1000 µM | 2.3 µg/mL | 3.3% | 4.7 µg/mL | inactive |  | 8.5 µg/mL | 10.7 µg/mL | 3.9 µg/mL | inactive | 20 µg/mL | Not Active | inactive |  |  |  |  |  | MBC (Staphylococcus aureus [6]): 20 µg/mL
10 | COc1cc(NC(C)CCCNC(=O)NC(CCCNC(=N)N)C(=O)NCCCC(C)Nc2cc(OC)cc3cccnc23)c2ncccc2c1 (single isomer, unassigned; 39) |  |  |  |  |  |  |  |  |  |  | inactive |  |  | inactive | inactive | inactive | inactive | inactive | inactive | 
11 | COc1cc(NC(C)CCCNC(=O)NC(CCCN)C(=O)NCCCC(C)Nc2cc(OC)cc3cccnc23)c2ncccc2c1 (single isomer, unassigned; 40) |  |  |  |  |  |  | inactive |  |  |  | inactive |  |  | inactive | inactive | inactive | inactive | inactive | inactive | 
12 | COc1cc(NC(C)CCCNCC(=O)NCCCC(C)Nc2cc(OC)cc3ccc(C(C)(C)C)nc23)c2nc(C(C)(C)C)ccc2c1.Cl.Cl (stereo not given) | Non-toxic | 75 µM | 1.3 µg/mL | 1.1% | 1.5 µg/mL |  | inactive | 15 µg/mL | 7.8 µg/mL | 2.9 µg/mL | inactive | 20 µg/mL |  | inactive |  |  |  |  |  | IC50 [7]: 15 µg/mL
13 | COc1cc(NC(C)CCCNC(=O)NC(CCCN)C(=O)NCCCC(C)Nc2cc(OC)cc3cccnc23)c2ncccc2c1 (single isomer, unassigned; 37) |  |  |  |  |  | inactive |  |  |  |  |  |  |  |  | inactive | inactive | inactive | inactive | inactive | 
